From publication PMC7825275 (Cancer chemotherapy and pharmacology, 2019)

Test system: patients with advanced solid tumors
Test: Toxicity by grade
Format: in vivo, human
In short: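 Adverse events were tabulated descriptively as maximum grade in three groups: the chemotherapy-only lead-in cycle, the first veliparib-containing cycle, and all cycles. CBC and serum chemistry including liver function tests were drawn weekly during cycles 1–2, then at the start of every cycle. Veliparib was oral, twice daily on days 1–7; carboplatin/paclitaxel were IV every 21 days.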

[1] = first cycle including veliparib with carboplatin and paclitaxel, n=73
[2] = veliparib with carboplatin and paclitaxel

## C[C@]1(c2nc3c(C(N)=O)cccc3[nH]2)CCCN1 [veliparib]
[1]
  Fever, Grade 4: 0 number of patients (%)
  Flu like symptoms, Any Grade: 1 (1) number of patients (%)
  Flu like symptoms, Grade 1: 1 (1) number of patients (%)
  Flu like symptoms, Grade 2: 0 number of patients (%)
  Flu like symptoms, Grade 3: 0 number of patients (%)
  Flu like symptoms, Grade 4: 0 number of patients (%)
  Flushing, Any Grade: 2 (3) number of patients (%)
  Flushing, Grade 1: 2 (3) number of patients (%)
  Flushing, Grade 2: 0 number of patients (%)
  Flushing, Grade 3: 0 number of patients (%)
  Flushing, Grade 4: 0 number of patients (%)
  Headache, Any Grade: 3 (4) number of patients (%)
  Headache, Grade 1: 3 (4) number of patients (%)
  Headache, Grade 2: 0 number of patients (%)
  Headache, Grade 3: 0 number of patients (%)
  Headache, Grade 4: 0 number of patients (%)
  Hiccups, Any Grade: 1 (1) number of patients (%)
  Hiccups, Grade 1: 1 (1) number of patients (%)
  Hiccups, Grade 2: 0 number of patients (%)
  Hiccups, Grade 3: 0 number of patients (%)
  Hiccups, Grade 4: 0 number of patients (%)
  Hypoalbuminemia, Any Grade: 3 (4) number of patients (%)
  Hypoalbuminemia, Grade 1: 1 (1) number of patients (%)
  Hypoalbuminemia, Grade 2: 2 (3) number of patients (%)
  Hypoalbuminemia, Grade 3: 0 number of patients (%)
  Hypoalbuminemia, Grade 4: 0 number of patients (%)
  Hypocalcemia, Any Grade: 2 (3) number of patients (%)
  Hypocalcemia, Grade 1: 0 number of patients (%)
  Hypocalcemia, Grade 2: 1 (1) number of patients (%)
  Hypocalcemia, Grade 3: 1 (1) number of patients (%)
  Hypocalcemia, Grade 4: 0 number of patients (%)
  Hypomagnesemia, Any Grade: 1 (1) number of patients (%)
  Hypomagnesemia, Grade 1: 0 number of patients (%)
  Hypomagnesemia, Grade 2: 1 (1) number of patients (%)
  Hypomagnesemia, Grade 3: 0 number of patients (%)
  Hypomagnesemia, Grade 4: 0 number of patients (%)
  Hyponatremia, Any Grade: 5 (7) number of patients (%)
  Hyponatremia, Grade 1: 3 (4) number of patients (%)
  Hyponatremia, Grade 2: 0 number of patients (%)
  Hyponatremia, Grade 3: 1 (1) number of patients (%)
  Hyponatremia, Grade 4: 1 (1) number of patients (%)
  Hypophosphatemia, Any Grade: 1 (1) number of patients (%)
  Hypophosphatemia, Grade 1: 0 number of patients (%)
  Hypophosphatemia, Grade 2: 0 number of patients (%)
  Hypophosphatemia, Grade 3: 1 (1) number of patients (%)
  Hypophosphatemia, Grade 4: 0 number of patients (%)
  Insomnia, Any Grade: 1 (1) number of patients (%)
  Insomnia, Grade 1: 1 (1) number of patients (%)
  Insomnia, Grade 2: 0 number of patients (%)
  Insomnia, Grade 3: 0 number of patients (%)
  Insomnia, Grade 4: 0 number of patients (%)
  Lymphocyte count decreased, Any Grade: 14 (19) number of patients (%)
  Lymphocyte count decreased, Grade 1: 2 (3) number of patients (%)
  Lymphocyte count decreased, Grade 2: 8 (11) number of patients (%)
  Lymphocyte count decreased, Grade 3: 3 (4) number of patients (%)
  Lymphocyte count decreased, Grade 4: 1 (1) number of patients (%)
  Mucositis oropharyngeal, Any Grade: 3 (4) number of patients (%)
  Mucositis oropharyngeal, Grade 1: 3 (4) number of patients (%)
  Mucositis oropharyngeal, Grade 2: 0 number of patients (%)
  Mucositis oropharyngeal, Grade 3: 0 number of patients (%)
  Mucositis oropharyngeal, Grade 4: 0 number of patients (%)
  Muscle weakness, Grade 1: 1(1) number of patients (%)
  Muscle weakness, Grade 2: 1 (1) number of patients (%)
  Muscle weakness, Grade 3: 0 number of patients (%)
  Muscle weakness, Grade 4: 0 number of patients (%)
  Myalgia, Any Grade: 8 (11) number of patients (%)
  Myalgia, Grade 1: 6 (8) number of patients (%)
  Myalgia, Grade 2: 2 (3) number of patients (%)
  Myalgia, Grade 3: 0 number of patients (%)
  Myalgia, Grade 4: 0 number of patients (%)
  Nausea, Any Grade: 28 (38) number of patients (%)
  Nausea, Grade 1: 22 (30) number of patients (%)
  Nausea, Grade 2: 5 (7) number of patients (%)
  Nausea, Grade 3: 1 (1) number of patients (%)
  Nausea, Grade 4: 0 number of patients (%)
  Neutrophil count decreased, Any Grade: 42 (57) number of patients (%)
  Neutrophil count decreased, Grade 1: 1 (1) number of patients (%)
  Neutrophil count decreased, Grade 2: 4 (5) number of patients (%)
  Neutrophil count decreased, Grade 3: 14 (19) number of patients (%)
  Neutrophil count decreased, Grade 4: 23 (31) number of patients (%)
  Non-cardiac chest pain, Any Grade: 1 (1) number of patients (%)
  Non-cardiac chest pain, Grade 1: 1 (1) number of patients (%)
  Non-cardiac chest pain, Grade 2: 0 number of patients (%)
  Non-cardiac chest pain, Grade 3: 0 number of patients (%)
  Non-cardiac chest pain, Grade 4: 0 number of patients (%)
  Paresthesia, Any Grade: 1 (1) number of patients (%)
  Paresthesia, Grade 1: 1 (1) number of patients (%)
  Paresthesia, Grade 2: 0 number of patients (%)
  Paresthesia, Grade 3: 0 number of patients (%)
  Paresthesia, Grade 4: 0 number of patients (%)
  Peripheral sensory neuropathy, Any Grade: 7 (10) number of patients (%)
  Peripheral sensory neuropathy, Grade 1: 7 (10) number of patients (%)
  Peripheral sensory neuropathy, Grade 2: 0 number of patients (%)
  Peripheral sensory neuropathy, Grade 3: 0 number of patients (%)
  Peripheral sensory neuropathy, Grade 4: 0 number of patients (%)
  Platelet count decreased, Any Grade: 13 (18) number of patients (%)
  Platelet count decreased, Grade 1: 7 (10) number of patients (%)
  Platelet count decreased, Grade 2: 2 (3) number of patients (%)
  Platelet count decreased, Grade 3: 4 (5) number of patients (%)
  Platelet count decreased, Grade 4: 0 number of patients (%)
  Presyncope, Any Grade: 1 (1) number of patients (%)
  Presyncope, Grade 1: 0 number of patients (%)
  Presyncope, Grade 2: 0 number of patients (%)
  Presyncope, Grade 3: 1 (1) number of patients (%)
  Presyncope, Grade 4: 0 number of patients (%)
  Pruritus, Any Grade: 3 (4) number of patients (%)
  Pruritus, Grade 1: 3 (4) number of patients (%)
  Pruritus, Grade 2: 0 number of patients (%)
  Pruritus, Grade 3: 0 number of patients (%)
  Pruritus, Grade 4: 0 number of patients (%)
  Purpura, Any Grade: 1 (1) number of patients (%)
  Purpura, Grade 1: 1 (1) number of patients (%)
  Purpura, Grade 2: 0 number of patients (%)
  Purpura, Grade 3: 0 number of patients (%)
  Purpura, Grade 4: 0 number of patients (%)
  Rash maculopapular, Any Grade: 2 (3) number of patients (%)
  Rash maculopapular, Grade 1: 2 (3) number of patients (%)
  Rash maculopapular, Grade 2: 0 number of patients (%)
  Rash maculopapular, Grade 3: 0 number of patients (%)
  Rash maculopapular, Grade 4: 0 number of patients (%)
  Sepsis, Any Grade: 2 (3) number of patients (%)
  Sepsis, Grade 1: 0 number of patients (%)
  Sepsis, Grade 2: 0 number of patients (%)
  Sepsis, Grade 3: 0 number of patients (%)
  Sepsis, Grade 4: 2 (3) number of patients (%)
  Sinus disorder, Any Grade: 1 (1) number of patients (%)
  Sinus disorder, Grade 1: 1 (1) number of patients (%)
  Sinus disorder, Grade 2: 0 number of patients (%)
  Sinus disorder, Grade 3: 0 number of patients (%)
  Sinus disorder, Grade 4: 0 number of patients (%)
  Tremor, Any Grade: 1 (1) number of patients (%)
  Tremor, Grade 1: 1 (1) number of patients (%)
  Tremor, Grade 2: 0 number of patients (%)
  Tremor, Grade 3: 0 number of patients (%)
  Tremor, Grade 4: 0 number of patients (%)
  Upper respiratory infection, Any Grade: 1 (1) number of patients (%)
  Upper respiratory infection, Grade 1: 0 number of patients (%)
  Upper respiratory infection, Grade 2: 1 (1) number of patients (%)
  Upper respiratory infection, Grade 3: 0 number of patients (%)
  Upper respiratory infection, Grade 4: 0 number of patients (%)
  Vomiting, Any Grade: 9 (12) number of patients (%)
  Vomiting, Grade 1: 7 (10) number of patients (%)
  Vomiting, Grade 2: 2 (3) number of patients (%)
  Vomiting, Grade 3: 0 number of patients (%)
  Vomiting, Grade 4: 0 number of patients (%)
  Weight loss, Any Grade: 2 (3) number of patients (%)
  Weight loss, Grade 1: 2 (3) number of patients (%)
  Weight loss, Grade 2: 0 number of patients (%)
  Weight loss, Grade 3: 0 number of patients (%)
  Weight loss, Grade 4: 0 number of patients (%)
  White blood cell decreased, Any Grade: 40 (55) number of patients (%)
  White blood cell decreased, Grade 1: 6 (8) number of patients (%)
  White blood cell decreased, Grade 2: 14 (19) number of patients (%)
  White blood cell decreased, Grade 3: 17 (23) number of patients (%)
  White blood cell decreased, Grade 4: 3 (4) number of patients (%)
Total across the dose levels
  Febrile neutropenia or grade 3-4 neutropenia lasting more than 7 days: 7 patients
[2]
  neutropenia highest grade 3, DLT assessment period: 19%
  neutropenia highest grade 4, DLT assessment period: 31%
  neutropenia, frequency during the DLT assessment period: 57%
